According to ChEMBL document CHEMBL1128292, “Discovery of a novel series of orally active non-peptide endothelin-A (ETA) receptor-selective antagonists” (J Med Chem, 1995):

Experiments:
[1] = target: T1, Endothelin receptor type B (Homo sapiens, UniProt P24530); experiment: Tested for antagonistic activity against Endothelin B receptor in the humans (CHO expressed).; assay type: functional
T1 sequence (P24530 whole entry): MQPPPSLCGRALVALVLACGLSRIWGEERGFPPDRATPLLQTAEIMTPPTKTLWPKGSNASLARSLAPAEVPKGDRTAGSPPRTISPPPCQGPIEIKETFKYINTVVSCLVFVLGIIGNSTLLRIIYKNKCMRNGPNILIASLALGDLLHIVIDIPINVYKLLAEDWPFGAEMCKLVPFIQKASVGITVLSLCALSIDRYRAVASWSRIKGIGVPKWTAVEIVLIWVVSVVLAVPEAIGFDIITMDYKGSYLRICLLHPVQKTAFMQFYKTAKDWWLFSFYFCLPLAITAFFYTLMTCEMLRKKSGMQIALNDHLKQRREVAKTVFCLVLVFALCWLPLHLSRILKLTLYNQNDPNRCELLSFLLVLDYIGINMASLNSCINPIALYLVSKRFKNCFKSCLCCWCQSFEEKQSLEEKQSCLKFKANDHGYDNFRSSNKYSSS
Procedure, shortened: (§1)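 Membranes from cultured CHO-K1 cells expressing cloned human ETB receptor, incubated with [125I]ET-3 alone or with increasing unlabelled ligand concentrations, 37 °C, 2 h. Filtration separated bound from free ligand; gamma counting. Nonspecific binding measured with 100 nM unlabelled ET-3. One-site nonlinear least-squares fit of specific binding. IC50 from single competition experiments, triplicate points.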

Endothelin-1 receptor = target: T2, Endothelin-1 receptor (Homo sapiens, UniProt P25101); experiment: Antagonistic activity against human Endothelin A receptor expressed in LtK; assay type: functional
T2 sequence (P25101 whole entry): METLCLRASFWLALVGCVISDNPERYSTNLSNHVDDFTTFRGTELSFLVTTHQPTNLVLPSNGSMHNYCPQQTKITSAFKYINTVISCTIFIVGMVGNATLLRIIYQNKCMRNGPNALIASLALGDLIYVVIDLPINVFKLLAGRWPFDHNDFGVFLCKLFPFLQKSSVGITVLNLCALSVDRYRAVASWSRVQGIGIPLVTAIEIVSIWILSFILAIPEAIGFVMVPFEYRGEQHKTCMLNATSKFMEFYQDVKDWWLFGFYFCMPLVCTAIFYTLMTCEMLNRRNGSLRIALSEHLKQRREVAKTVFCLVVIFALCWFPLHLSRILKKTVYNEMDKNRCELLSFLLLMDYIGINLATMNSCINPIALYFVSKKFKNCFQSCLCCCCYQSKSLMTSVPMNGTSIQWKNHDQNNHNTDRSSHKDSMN

[2] = target: T3, Endothelin receptor type B (Rattus norvegicus, UniProt P21451); experiment: Tested for antagonistic activity against Endothelin B receptor in the rat cerebellum.; assay type: functional, tissue-based
T3 sequence (P21451 whole entry): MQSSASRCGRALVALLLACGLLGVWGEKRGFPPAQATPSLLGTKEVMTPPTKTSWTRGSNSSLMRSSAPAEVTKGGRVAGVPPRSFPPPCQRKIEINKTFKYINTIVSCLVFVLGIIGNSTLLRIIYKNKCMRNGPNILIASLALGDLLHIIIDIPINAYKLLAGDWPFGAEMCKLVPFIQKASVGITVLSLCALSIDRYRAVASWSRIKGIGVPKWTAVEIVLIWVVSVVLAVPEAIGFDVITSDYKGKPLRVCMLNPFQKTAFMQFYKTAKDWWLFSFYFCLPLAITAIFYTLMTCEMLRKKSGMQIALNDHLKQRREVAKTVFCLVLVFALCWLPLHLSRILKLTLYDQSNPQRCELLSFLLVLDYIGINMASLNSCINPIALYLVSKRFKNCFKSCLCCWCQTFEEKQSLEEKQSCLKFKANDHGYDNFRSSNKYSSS

[3] = target: T1, Endothelin receptor type B; experiment: Tested for antagonistic activity against Endothelin B receptor in human (CHO expressed).; assay type: functional; procedure, shortened: as §1

SMILES	IC50 [1] [µM]	IC50 (Endothelin-1 receptor) [µM]	IC50 [2] [µM]	IC50 [3] [µM]
COc1ccc(C2(O)OC(=O)C(c3ccc4c(c3)OCO4)=C2Cc2ccc(C)cc2)cc1 (stereo unspecified)	0.39	0.051	4.5	–
COc1ccc(C2(O)OC(=O)C(c3ccc4c(c3)OCO4)=C2Cc2ccccc2)cc1C (stereo unspecified)	1.75	0.012	–	–
COc1ccc(CC2=C(c3ccc(Cl)cc3)C(=O)OC2(O)c2ccc(OC)cc2)cc1 (stereo unspecified)	> 2.5	–	–	–
COc1ccc(C2(O)OC(=O)C(c3ccc4c(c3)OCO4)=C2Cc2ccc(Cl)cc2)cc1 (stereo unspecified)	> 2.5	–	–	–
COc1ccc(CC2=C(c3ccccc3)C(=O)OC2(O)c2ccc(OC)cc2)cc1 (stereo unspecified)	> 2.5	–	–	–
COc1ccc(C2(O)OC(=O)C(c3ccc4c(c3)OCO4)=C2Cc2ccc(OC)c(C)c2)cc1 (stereo unspecified)	1.14	0.0024	–	–
COc1ccc(CC2=C(c3ccc(C)cc3)C(=O)OC2(O)c2ccc(OC)cc2)cc1 (stereo unspecified)	> 2.7	–	–	–
COc1ccc(CC2=C(c3ccc(Cl)c(Cl)c3)C(=O)OC2(O)c2ccc(OC)cc2)cc1 (stereo unspecified)	> 2.5	0.17	–	–
COc1ccc(CC2=C(c3ccc4c(c3)OCO4)C(=O)OC2(O)c2ccc(OC)cc2)cc1 (stereo unspecified)	1.55	–	–	–
O=C1OC(O)(c2ccccc2)C(Cc2ccccc2)=C1c1ccc2c(c1)OCO2 (stereo unspecified)	–	–	22	30
COc1ccc(CC2=C(c3ccc(OC)cc3)C(=O)OC2(O)c2ccc(OC)cc2)cc1 (stereo unspecified)	> 2.5	–	–	–
O=C1OC(O)(c2ccc(Cl)cc2)C(Cc2ccccc2)=C1c1ccc2c(c1)OCO2 (stereo unspecified)	27	–	5.2	–
Cc1ccc(C2(O)OC(=O)C(c3ccc4c(c3)OCO4)=C2Cc2ccccc2)cc1 (stereo unspecified)	–	–	4.5	> 25
O=C1OC(O)(c2ccc(Cl)c(Cl)c2)C(Cc2ccccc2)=C1c1ccc2c(c1)OCO2 (stereo unspecified)	> 25	–	–	–
COc1ccc(C2(O)OC(=O)C(c3ccc4c(c3)OCO4)=C2Cc2ccccc2)cc1 (stereo unspecified) [PD-155080]	–	–	0.5	4.55
COc1ccc(C(=O)/C(Cc2cc(OC)c(OC)c(OC)c2)=C(\C(=O)O)c2ccc3c(c2)OCO3)cc1 [PD-156707 SODIUM]	0.417	0.00031	–	–
